“And” between values parts separate entries of the source, which are not always exact repeats. Identical values can stand only once.

The subject of assay [1] is Mus musculus. As to the kind of experiment: Tested for its effect on spermatogenic index 3 days after single oral dose (90 mg/kg),. It is filed as functional. In a few lines: (§1)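 CD-1 outbred Swiss albino male mice, 5 per dose, single gavage on day 0 at 10 mL/kg. Vehicle was 0.15 M acetate buffer pH 5, ethanol/Tween-20/water (3:7:90), or 1% Tween-20 in water. CO2 euthanasia 72 h later. Testes weighed and histologically scored (spermatogenic index 0–6). Values are % reduction versus the assay's vehicle control. Positive control was 30 mg/kg of the parent compound. Significance by Dunnett's one-tailed t-test, p < 0.05.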

Assay [2] relates to Mus musculus. As to the kind of experiment: Tested for its effect on testes weight 3 days after single oral dose (90 mg/kg). It is filed as functional, Testis. In a few lines: as §1
For assay [3], the system named is Mus musculus. Kind of assay: Tested for its effect on testes weight 3 days after single oral dose (30 mg/kg). It counts as functional, Testis. In a few lines: as §1
Assay [4] deals with Mus musculus. As to the kind of experiment: Tested for its effect on spermatogenic index 3 days after single oral dose (3 mg/kg),. It counts as functional. In a few lines: (§2)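 Male CD-1 (ICR) mice, 7 weeks old on arrival, 5 per dose, single gavage of 10 mL/kg on day 0. Vehicle was 0.15 M acetate buffer pH 5, ethanol/Tween-20/water 3:7:90, or 1% Tween-20. Mice were killed with CO2 at 72 h and testes weighed and scored for spermatogenic index (0–6 scale). Results are % reduction versus the vehicle control. Dunnett's one-tailed t-test.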

In assay [5] the test system is Mus musculus. As to the kind of experiment: Tested for its effect on spermatogenic index 3 days after single oral dose (10 mg/kg). It is filed as functional. In a few lines:
as §2

Assay [6] relates to Mus musculus. As to the kind of experiment: Tested for its effect on spermatogenic index 3 days after single oral dose (30 mg/kg). It counts as functional. In a few lines: as §1
Assay [7] concerns Mus musculus. As to the kind of experiment: Tested for its effect on testes weight 3 days after single oral dose (10 mg/kg). It is filed as functional, Testis. In a few lines: as §1
Assay [8] has as its system Mus musculus. As to the kind of experiment: Tested for its effect on testes weight 3 days after single oral dose (3 mg/kg). It counts as functional, Testis. In a few lines:
as §2

Assay [9] deals with Mus musculus. Kind of assay: Tested for its effect on spermatogenic index 3 days after single oral dose (90 mg/kg) in mice. It counts as functional. In a few lines:
as §1

Assay [10] has as its system Mus musculus. Kind of assay: Tested for its effect on mouse testes weight 3 days after single oral dose (90 mg/kg). It is filed as functional, Testis. In a few lines:
as §1

The test system of assay [11] is Mus musculus. Kind of assay: tested for its effect on spermatogenic index 3 days after single oral dose (10 mg/kg). It counts as functional. In a few lines:
(§3)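 Male CD-1 (ICR)BR outbred Swiss albino mice, 5/dose, single oral gavage dose (10 mL/kg) on day 0 in acetate buffer pH 5 or Tween-20-based vehicle; killed 72 h later. Testis cross-sections scored histologically on a 0–6 spermatogenic index (Sertoli only to >100 late spermatids/tubule). Reported as % reduction versus vehicle control; Dunnett's one-tailed t-test.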

Assay [12] deals with Mus musculus. Kind of assay: tested for its effect on spermatogenic index 3 days after single oral dose (30 mg/kg). It counts as functional. In a few lines:
as §3

Assay [13] deals with Mus musculus. As to the kind of experiment: tested for its effect on testes weight 3 days after single oral dose (30 mg/kg). It counts as functional, Testis. In a few lines: (§4)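 Male CD-1 (ICR)BR outbred Swiss albino mice, 5/dose, given one oral gavage dose (10 mL/kg) on day 0 in 0.15 M acetate buffer pH 5, ethanol/Tween-20/water (3:7:90), or 1% Tween-20 in water; vehicle and positive-control groups in each assay. Killed by CO2 72 h later; testes weighed. Expressed as % reduction versus vehicle control; Dunnett's one-tailed t-test.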

Assay [14] has as its system Mus musculus. As to the kind of experiment: tested for its effect on testes weight 3 days after single oral dose (90 mg/kg). It counts as functional, Testis. In a few lines: as §4
Assay [15] has as its system Mus musculus. Kind of assay: Tested for its effect on testes weight 3 days after single sub cutaneous dose (30 mg/kg). It counts as functional, Testis. In a few lines:
(§5)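 Single subcutaneous injection, 10 mL/kg, to male CD-1 mice (5 per dose) in ethanol/Tween-20/water (3:7:90, v/v/v) on day 0. Mice were killed at 72 h; testes were weighed and histology scored for spermatogenic index (0–6). Results are % reduction from the vehicle control, with a 30 mg/kg positive control group. Dunnett's one-tailed t-test.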

For assay [16], the system named is Mus musculus. As to the kind of experiment: Tested for its effect on spermatogenic index 3 days after single oral dose (90 mg/kg). It counts as functional. In a few lines:
as §1

The test system of assay [17] is Mus musculus. As to the kind of experiment: Tested for its effect on spermatogenic index 3 days after single oral dose (10 mg/kg),. It is filed as functional. In a few lines: as §1
In assay [18] the test system is Mus musculus. As to the kind of experiment: Tested for its effect on spermatogenic index 3 days after single sub cutaneous dose (10 mg/kg). It is filed as functional. In a few lines: as §5
Assay [19] concerns Mus musculus. As to the kind of experiment: Tested for its effect on testes weight 3 days after single sub cutaneous dose (3 mg/kg). It counts as functional, Testis. In a few lines: as §5
In assay [20] the test system is Mus musculus. Kind of assay: Tested for its effect on testes weight 3 days after single sub cutaneous (10 mg/kg). It is filed as functional, Testis. In a few lines: as §5
In assay [21] the test system is Mus musculus. As to the kind of experiment: Tested for its effect on spermatogenic index 3 days after single oral dose (3 mg/kg). It is filed as functional. In a few lines: as §2
Assay [22] relates to Mus musculus. Kind of assay: Tested for its effect on spermatogenic index 3 days after single sub cutaneous dose (3 mg/kg). It counts as functional. In a few lines: as §5

For `CCN1CC[C@H]2[C@H](c3ccccc3C)c3cc(C)ccc3[C@H]2C1.Cl`, the Reduction in [1] is reported as -9%; in [2] it was 3%.
Consider `CCN1CC[C@H]2[C@H](c3ccc(F)cc3)c3cc(C)ccc3[C@H]2C1.Cl`, for which the Reduction in [1] is recorded as -5%; in assay [2], 5%.
With `CCc1ccc2c(c1)[C@@H](c1ccc(C(=O)OC)cc1)[C@@H]1CCN(CC)C[C@H]21.Cl`, the Reduction was 8% in assay [3]; 4% in [4]; -4% in assay [5]; 23% in assay [6]; 0% in assay [7]; -18% in assay [8].
Turning to `CCN1CC[C@H]2[C@@H](c3ccc(C)cc3)c3cc(C)ccc3[C@H]2C1.Cl`, the figures for the Reduction in assay [9] and in assay [10] were -9% and 2%, respectively.
For `CCN1CCC(=C(c2ccc(C)cc2)c2cccc(C)c2)CC1.Cl`, the Reduction is 0% in assay [1] and -5% in [2].
On the same counts, the results for `CCN1CC[C@H]2[C@H](c3ccc(C#N)cc3)c3cc(C)ccc3[C@H]2C1.Cl` are -4% and 13%.
`Cc1ccc([C@@H]2c3cc(C)ccc3[C@H]3CN(C)CC[C@@H]23)cc1.Cl`: the Reduction in assay [11] is reported as 26%; in [12], 38%; in assay [13] it was 18%; in assay [1], -3%; in [2] it was 8%; in assay [14] it was 7%.
As to `CCN1CCC(C(O)(c2ccc(C)cc2)c2ccc(C)cc2)CC1.Cl`, the Reduction in assay [1] is 0%; in assay [2], -21%.
As for `CCN1CC[C@H]2[C@H](c3ccc(C=O)cc3)c3cc(C)ccc3[C@H]2C1.Cl`, the Reduction is 7% in [3]; -4% in assay [15]; 0% in assay [4]; 2% in assay [5]; 31% and 30% in assay [6]; 6% in assay [7]. Besides, in [8], the Reduction was determined as 7%.
`CCc1ccc2c(c1)[C@@H](c1ccc(C)cc1)[C@@H]1CCN(CC)C[C@H]21.Cl`: the Reduction is 26% in [3]; -2% in assay [4]; 7% in assay [5]; 33% in assay [6]; 2% in [7]; 3% in [8].
`CCN1CC[C@H]2[C@H](c3ccc(C)cc3)c3ccccc3[C@H]2C1.Cl`: the Reduction stood at 3% in assay [3]; 20% in assay [2]; 35% in assay [16]; 20% in [6]; 0% in assay [17]; 5% in assay [7].
Turning to `Cc1ccc([C@@H]2c3cc(C)ccc3[C@H]3CN(C(C)C)CC[C@@H]23)cc1.Cl`, the Reduction in [3] turned out to be 15%; in assay [2], 23%; in assay [16] it was 45%; in [6] it was 28%; in assay [17] it was 10%; in assay [7] it was 7%.
Turning to `CCN1CC[C@H]2[C@H](c3ccc(O)cc3)c3cc(C)ccc3[C@H]2C1.Cl`, the Reduction in assay [1] was -5%; in assay [2] it was -1%.
In the case of `CCCOC(=O)c1ccc([C@@H]2c3cc(C)ccc3[C@H]3CN(CC)CC[C@@H]23)cc1.Cl`, the Reduction worked out at 13% in assay [18]; 31% in assay [3]; 17% in [15]; 7% in assay [19]; 10% in assay [20]; 33% in assay [5]. For the same molecule, the Reduction in assay [21] was 2%; in assay [22], -1%; in [6] it was 56% and 43%; in assay [7], 3%; in assay [8] it was 11%.
Turning to `CCN1CC[C@H]2[C@H](c3ccccc3)c3cc(C)ccc3[C@H]2C1.Cl`, the Reduction in [1] was -9%; in assay [2] it was -8%.
In the case of `CCN1CCC(C(c2ccc(C)cc2)c2cccc(C)c2)CC1.Cl` (centres undefined), the Reduction in assay [3] was 9%; in assay [4], 2%; in assay [6], -5%; in assay [8], 2%.
Turning to `CCN1CC[C@H]2[C@H](c3cccc(C)c3)c3cc(C)ccc3[C@H]2C1.Cl`, the Reduction in assay [1] was -9%; in [2], -11%.
As for `CCN1CC[C@H]2[C@H](c3ccccc3)c3ccccc3[C@H]2C1.Cl`, the results for the Reduction in [1] and in assay [2] were 2% and -2%, respectively.
On to `CCN1CC[C@H]2[C@H](c3ccc(CO)cc3)c3cc(C)ccc3[C@H]2C1.Cl`, for which the Reduction in assay [3] is 23%; in [15] it was 6%; in assay [1] it was -5%; in assay [2] it was 4%; in assay [5] it was 20%; in assay [6], 57%. For the same molecule, the Reduction in assay [7] amounted to 13%.
Turning to `CCCN1CC[C@H]2[C@H](c3ccc(C)cc3)c3cc(C)ccc3[C@H]2C1.Cl`, the Reduction in assay [1] was 0%; in [2], 11%.
With `CCN1CC[C@@H]2[C@@H](c3ccc(C)cc3)c3cc(C)ccc3[C@H]2C1.Cl`, the values for the Reduction in [1] and in [2] were 0% and -18%, respectively.
The like results for `Cc1ccc([C@@H]2c3cc(C)ccc3[C@H]3CNCC[C@@H]23)cc1.Cl` were, in that order, -5% and -3%.
`CCN1CC[C@H]2[C@H](c3ccc(C(=O)O)cc3)c3cc(C)ccc3[C@H]2C1.Cl` (stereo in doubt; 10k): the Reduction in assay [18] was 27%; in assay [3] it was 28%; in assay [15], 17%; in assay [19] it was 5%; in [4], 2%; in [20], -3%. The Reduction in assay [5] was 36%; in assay [22] it was 8%; in assay [6], 51% and 35%; in assay [7], 24%; in assay [8] it was 13%.
As to `CCN1CCC(C(O)c2ccc(C)cc2)C(c2ccc(C)cc2)C1.Cl` (stereo in doubt; 16a), the Reduction in [2] is on record as -9%.
For `CCN1CCC(C(O)c2ccc(C)cc2)C(c2ccc(C)cc2)C1.Cl` (stereo in doubt; 16b), the Reduction in assay [1] and in [2] was 0% each time.
With `CCN1CC[C@H]2[C@H](c3ccc(C(=O)O)cc3)c3cc(C)ccc3[C@H]2C1.Cl` (stereo in doubt; (d)-10k), the Reduction is given as 16% in assay [3]; 27% in assay [2]; 70% in [16]; 40% in [5]; 21% in [21]; 67% in [6]. Moreover, the Reduction in assay [7] was 26%; in assay [8], -5%.
As to `CCN1CC[C@H]2[C@H](c3ccc(C(=O)O)cc3)c3cc(C)ccc3[C@H]2C1.Cl` (stereo in doubt; (l)-10k), the figures for the Reduction in assay [2] and in assay [16] were -7% and 0%, respectively.

Source of the values: ChEMBL document CHEMBL1128250, “Structure-activity studies of 2,3,4,4a,5,9b-hexahydroindeno[1,2-c]pyridines as antispermatogenic agents for male contraception” (1995).
